Results taken from paper PMC8745002 (European journal of immunology, 2021).

Columns and labels:
SRBC-vaccinated mice [1] = assay: Mouse pan IgG and IgM ELISA; assay type: in vivo, C57/BL6 mice; conditions: 11 days after vaccination
Procedure, shortened: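 Male C57/BL6 mice, 8–12 weeks old, given 100 µL 10% SRBC i.p. on day 0. From 3 days later, 8-day course of test compound (100 µL vehicle, once or three times daily, 5 h apart) or vehicle on the same schedule. Plasma collected at CO2 euthanasia on day 11. Total IgG and IgM measured by commercial ELISA kit per manufacturer. Welch test.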

[2] = cited from earlier work
[3] = In vitro plasma stability assay, mouse plasma; assay type: in vitro ADME; conditions: 37 °C, comparison in words
SRBC-vaccinated mice [4] = assay: SRBC-specific IgM and IgG1 detection in plasma by flow cytometry; assay type: in vivo, C57/BL6 mice; conditions: mice receiving FX1 (80 mg/kg once daily)
Procedure, shortened: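 Plasma taken on day 11 from SRBC-vaccinated (100 µL 10% i.p.) male C57/BL6 mice given compound or vehicle (100 µL) from day 3, diluted 1:5 in PBS. 5 µL incubated with 20 µL 2% SRBC for 5 min, then 20 min with fluorescent anti-mouse IgM or IgG1. Washed, fixed in 1% PFA, read by flow with isotype controls. MFI normalised to unvaccinated-mouse plasma, as fold change.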

SRBC-vaccinated mice [5] = assay: SRBC vaccination mouse model, flow cytometry of splenic cells; assay type: in vivo, C57/BL6 mice; conditions: FX1 80 mg/kg once daily, 8-day course; spleen, day 11
Procedure, shortened: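 Male C57/BL6 mice, 8–12 weeks old, given 100 µL 10% SRBC i.p. on day 0. Compound dosed in 100 µL vehicle from day 3; vehicle controls matched. Spleens taken on day 11 and meshed through a 70 µm strainer. Cells spun 2000 rpm for 10 min, washed in PBS with 2% FBS. Two million mononuclear cells stained for surface and intracellular markers, analysed on a 4-laser LSRII.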

rhesus macaque = conditions: FX1 treatment; cited from earlier work
[6] = In vitro plasma stability assay, human plasma; assay type: in vitro ADME; conditions: 37 °C
Procedure, shortened: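 Compound in DMSO, diluted to a 0.1 mM working solution in DMSO:water (1:1, v/v). Mouse, rat or human plasma thawed and pre-warmed at 37 °C, then mixed 100:1 (plasma:working solution). Incubated at 37 °C, 5% CO2, shaking at 200 rpm. Half-life determined from this plasma incubation.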

BCL6 = conditions: cited from earlier work

## O=C(O)CCN1C(=O)/C(=C2/C(=O)Nc3ccc(Cl)cc32)SC1=S [FX1]
SRBC-vaccinated mice [1]
  total titer of plasma pan IgG and IgM vs vehicle: no difference
[2]
  aqueous solubility: poor aqueous solubility
[3]
  stability (T1/2) in mouse plasma: significantly longer stability over AP-4-287 in mouse plasma
SRBC-vaccinated mice [4]
  SRBC-specific IgM and IgG1 vs vehicle: Lower
SRBC-vaccinated mice [5]
  GC B cells: can lower GC B
  frequency of CD4+ Tfh within GCs: did not reduce
Rhesus macaque
  lymphoid hyperplasia: reversal of lymphoid hyperplasia
[6]
  T1/2 in human plasma: 3.29 h
BCL6
  affinity compared with natural ligand (SMRT): higher affinity than its natural ligand (SMRT)
